Test results from ChEMBL document CHEMBL1154674, “Synthesis and evaluation of three 18F-labeled aminophenylbenzothiazoles as amyloid imaging agents” (J Med Chem, 2009).

How the values were obtained:
Format in all cases: ADME, organism-based, Macaca mulatta
[1] = Drug level in normal rhesus monkey thalamus assessed as standard uptake value at 109.4 MBq, iv after 117 mins by microPET; settings: in vivo, 1.95 h
[2] = Drug level in normal rhesus monkey thalamus assessed as standard uptake value at 109.4 MBq, iv after 129 mins by microPET; settings: in vivo, 2.15 h
[3] = Drug level in normal rhesus monkey pons assessed as standard uptake value at 109.4 MBq, iv after 63 mins by microPET; settings: in vivo, 1.05 h
[4] = Drug level in normal rhesus monkey pons assessed as standard uptake value at 109.4 MBq, iv after 123 mins by microPET; settings: in vivo, 2.05 h
[5] = Drug level in normal rhesus monkey parietal cortex assessed as standard uptake value at 109.4 MBq, iv after 0.625 mins by microPET; settings: in vivo, 38 s
[6] = Drug level in normal rhesus monkey cerebellum assessed as standard uptake value at 109.4 MBq, iv after 105 mins by microPET; settings: in vivo, 1.75 h
[7] = Drug level in normal rhesus monkey frontal cortex assessed as standard uptake value at 109.4 MBq, iv after 4.5 mins by microPET; settings: in vivo, 0.075 h
Procedure, shortened: (§1)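 One normal rhesus monkey, each tracer given iv via the vena saphena (81.2, 96.3 or 109.4 MBq), with 1 day between tracer injections. Dynamic brain μPET over 180 min used frames of 5 × 60 s, 5 × 120 s, 9 × 300 s and 12 × 600 s. Images were reconstructed by filtered back projection with a RAMP filter. Regional time-activity curves were expressed as SUV.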

[8] = Drug level in normal rhesus monkey frontal cortex assessed as standard uptake value at 109.4 MBq, iv after 81 mins by microPET; settings: in vivo, 1.35 h
[9] = Drug level in normal rhesus monkey white matter assessed as standard uptake value at 109.4 MBq, iv after 117 mins by microPET; settings: in vivo, 1.95 h
[10] = Drug level in normal rhesus monkey thalamus assessed as standard uptake value at 109.4 MBq, iv after 0.375 mins by microPET; settings: in vivo, 22 s
[11] = Drug level in normal rhesus monkey thalamus assessed as standard uptake value at 109.4 MBq, iv after 81 mins by microPET; settings: in vivo, 1.35 h
[12] = Drug level in normal rhesus monkey parietal cortex assessed as standard uptake value at 109.4 MBq, iv after 52.5 mins by microPET; settings: in vivo, 0.875 h
[13] = Drug level in normal rhesus monkey parietal cortex assessed as standard uptake value at 109.4 MBq, iv after 63 mins by microPET; settings: in vivo, 1.05 h
[14] = Drug level in normal rhesus monkey parietal cortex assessed as standard uptake value at 109.4 MBq, iv after 117 mins by microPET; settings: in vivo, 1.95 h
[15] = Drug level in normal rhesus monkey pons assessed as standard uptake value at 81.2 MBq, iv after 4.5 mins by microPET; settings: in vivo, 0.075 h
[16] = Drug level in normal rhesus monkey pons assessed as standard uptake value at 81.2 MBq, iv after 14 mins by microPET; settings: in vivo
[17] = Drug level in normal rhesus monkey parietal cortex assessed as standard uptake value at 81.2 MBq, iv after 47.5 mins by microPET; settings: in vivo
[18] = Drug level in normal rhesus monkey parietal cortex assessed as standard uptake value at 81.2 MBq, iv after 155 mins by microPET; settings: in vivo
[19] = Drug level in normal rhesus monkey white matter assessed as standard uptake value at 81.2 MBq, iv after 85 mins by microPET; settings: in vivo
[20] = Drug level in normal rhesus monkey frontal cortex assessed as standard uptake value at 81.2 MBq, iv after 65 mins by microPET; settings: in vivo
[21] = Drug level in normal rhesus monkey cerebellum assessed as standard uptake value at 81.2 MBq, iv after 8 mins by microPET; settings: in vivo; procedure, shortened: as §1
[22] = Drug level in normal rhesus monkey cerebellum assessed as standard uptake value at 81.2 MBq, iv after 14 mins by microPET; settings: in vivo; procedure, shortened: as §1
[23] = Drug level in normal rhesus monkey cerebellum assessed as standard uptake value at 152.9 MBq, iv after 47.5 mins by microPET; settings: in vivo
Procedure, shortened: (§2)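 One normal rhesus monkey received each tracer via the vena saphena, with 1 day between injections. Dynamic μPET ran 180 min for 18F tracers (5×60 s, 5×120 s, 9×300 s, 12×600 s) and 90 min for the 11C tracer (5×60 s, 5×120 s, 9×300 s, 3×600 s). Filtered back-projection reconstruction (RAMP filter) was used. Time-activity curves were drawn to give regional SUV.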

[24] = Drug level in normal rhesus monkey thalamus assessed as standard uptake value at 152.9 MBq, iv after 1.5 mins by microPET; settings: in vivo, 0.025 h
[25] = Drug level in normal rhesus monkey thalamus assessed as standard uptake value at 152.9 MBq, iv after 4.5 mins by microPET; settings: in vivo, 0.075 h
[26] = Drug level in normal rhesus monkey cerebellum assessed as standard uptake value at 152.9 MBq, iv after 0.5 mins by microPET; settings: in vivo; procedure, shortened: as §2
[27] = Drug level in normal rhesus monkey thalamus assessed as standard uptake value at 152.9 MBq, iv after 65 mins by microPET; settings: in vivo
[28] = Drug level in normal rhesus monkey pons assessed as standard uptake value at 152.9 MBq, iv after 4.5 mins by microPET; settings: in vivo, 0.075 h
[29] = Drug level in normal rhesus monkey pons assessed as standard uptake value at 152.9 MBq, iv after 6 mins by microPET; settings: in vivo, 0.1 h
[30] = Drug level in normal rhesus monkey pons assessed as standard uptake value at 152.9 MBq, iv after 12 mins by microPET; settings: in vivo, 0.2 h
[31] = Drug level in normal rhesus monkey pons assessed as standard uptake value at 152.9 MBq, iv after 57.5 mins by microPET; settings: in vivo
[32] = Drug level in normal rhesus monkey pons assessed as standard uptake value at 152.9 MBq, iv after 75 mins by microPET; settings: in vivo, 1.25 h
[33] = Drug level in normal rhesus monkey parietal cortex assessed as standard uptake value at 152.9 MBq, iv after 4.5 mins by microPET; settings: in vivo, 0.075 h
[34] = Drug level in normal rhesus monkey parietal cortex assessed as standard uptake value at 152.9 MBq, iv after 6 mins by microPET; settings: in vivo, 0.1 h
[35] = Drug level in normal rhesus monkey thalamus assessed as standard uptake value at 96.3 MBq, iv after 32.5 mins by microPET; settings: in vivo
[36] = Drug level in normal rhesus monkey pons assessed as standard uptake value at 96.3 MBq, iv after 4.5 mins by microPET; settings: in vivo, 0.075 h
[37] = Drug level in normal rhesus monkey pons assessed as standard uptake value at 96.3 MBq, iv after 105 mins by microPET; settings: in vivo, 1.75 h
[38] = Drug level in normal rhesus monkey parietal cortex assessed as standard uptake value at 96.3 MBq, iv after 10 mins by microPET; settings: in vivo
[39] = Drug level in normal rhesus monkey cerebellum assessed as standard uptake value at 96.3 MBq, iv after 32.5 mins by microPET; settings: in vivo; procedure, shortened: as §1

An SUV [1] of 4.66, an SUV [2] of 4.43 and an SUV [3] of 4.75 were found for `Nc1ccc2nc(-c3ccc([18F])cc3)sc2c1` in this work. The SUV [4] was 4.99, the SUV [5] was 1.52 and the SUV [6] was 2.5. For the same compound, the SUV [7] was 5.43, the SUV [8] was 4.41 and the SUV [9] was 3.71. It also gave an SUV [10] of 0.41, an SUV [11] of 5.18 and an SUV [12] of 4.38. It also gave an SUV [13] of 4.18 and an SUV [14] of 3.51.
An SUV [15] of 5.172, an SUV [16] of 4.757 and an SUV [17] of 3.676 were found for `CNc1ccc2nc(-c3ccc([18F])cc3)sc2c1` in this work. The SUV [18] was 2.662, the SUV [19] was 3.871 and the SUV [20] was 5.125. For the same compound, the SUV [21] was 2.781 and the SUV [22] was 2.614.
An SUV [23] of 0.866, an SUV [24] of 0.487 and an SUV [25] of 2.075 were found for `[11CH3]Nc1ccc(-c2nc3ccc(O)cc3s2)cc1` [PITTSBURGH COMPOUND B] in this work. It also gave an SUV [26] of 0.053, an SUV [27] of 0.85 and an SUV [28] of 2.008. It also gave an SUV [29] of 2.044, an SUV [30] of 2.117 and an SUV [31] of 0.95. It also gave an SUV [32] of 0.834, an SUV [33] of 1.925 and an SUV [34] of 2.16.
An SUV [35] of 2.33, an SUV [36] of 1.28 and an SUV [37] of 1.72 were found for `CN(C)c1ccc2nc(-c3ccc([18F])cc3)sc2c1` in this work. The SUV [38] was 2.26 and the SUV [39] was 1.46.
